Measurements taken from ChEMBL document CHEMBL4359903, “1,2,4-Oxadiazole derivatives targeting EGFR and c-Met degradation in TKI resistant NSCLC” (Eur J Med Chem, 2019).
Activity calls are given as the source filed them. No cut-off for these calls is given here.

Columns and labels:
[1] = molecular target: Hepatocyte growth factor receptor (Homo sapiens) (UniProt P08581); assay: Induction of c-MET degradation in human NCI-H1975 cells harbouring EGFR L858R/T790M double assessed as reduction in c-Met expression at 0.2 to 0.6 uM incubated for 48 hrs by Western blot analysis; type: cell-based
Hepatocyte growth factor receptor (Homo sapiens), sequence (P08581 whole entry): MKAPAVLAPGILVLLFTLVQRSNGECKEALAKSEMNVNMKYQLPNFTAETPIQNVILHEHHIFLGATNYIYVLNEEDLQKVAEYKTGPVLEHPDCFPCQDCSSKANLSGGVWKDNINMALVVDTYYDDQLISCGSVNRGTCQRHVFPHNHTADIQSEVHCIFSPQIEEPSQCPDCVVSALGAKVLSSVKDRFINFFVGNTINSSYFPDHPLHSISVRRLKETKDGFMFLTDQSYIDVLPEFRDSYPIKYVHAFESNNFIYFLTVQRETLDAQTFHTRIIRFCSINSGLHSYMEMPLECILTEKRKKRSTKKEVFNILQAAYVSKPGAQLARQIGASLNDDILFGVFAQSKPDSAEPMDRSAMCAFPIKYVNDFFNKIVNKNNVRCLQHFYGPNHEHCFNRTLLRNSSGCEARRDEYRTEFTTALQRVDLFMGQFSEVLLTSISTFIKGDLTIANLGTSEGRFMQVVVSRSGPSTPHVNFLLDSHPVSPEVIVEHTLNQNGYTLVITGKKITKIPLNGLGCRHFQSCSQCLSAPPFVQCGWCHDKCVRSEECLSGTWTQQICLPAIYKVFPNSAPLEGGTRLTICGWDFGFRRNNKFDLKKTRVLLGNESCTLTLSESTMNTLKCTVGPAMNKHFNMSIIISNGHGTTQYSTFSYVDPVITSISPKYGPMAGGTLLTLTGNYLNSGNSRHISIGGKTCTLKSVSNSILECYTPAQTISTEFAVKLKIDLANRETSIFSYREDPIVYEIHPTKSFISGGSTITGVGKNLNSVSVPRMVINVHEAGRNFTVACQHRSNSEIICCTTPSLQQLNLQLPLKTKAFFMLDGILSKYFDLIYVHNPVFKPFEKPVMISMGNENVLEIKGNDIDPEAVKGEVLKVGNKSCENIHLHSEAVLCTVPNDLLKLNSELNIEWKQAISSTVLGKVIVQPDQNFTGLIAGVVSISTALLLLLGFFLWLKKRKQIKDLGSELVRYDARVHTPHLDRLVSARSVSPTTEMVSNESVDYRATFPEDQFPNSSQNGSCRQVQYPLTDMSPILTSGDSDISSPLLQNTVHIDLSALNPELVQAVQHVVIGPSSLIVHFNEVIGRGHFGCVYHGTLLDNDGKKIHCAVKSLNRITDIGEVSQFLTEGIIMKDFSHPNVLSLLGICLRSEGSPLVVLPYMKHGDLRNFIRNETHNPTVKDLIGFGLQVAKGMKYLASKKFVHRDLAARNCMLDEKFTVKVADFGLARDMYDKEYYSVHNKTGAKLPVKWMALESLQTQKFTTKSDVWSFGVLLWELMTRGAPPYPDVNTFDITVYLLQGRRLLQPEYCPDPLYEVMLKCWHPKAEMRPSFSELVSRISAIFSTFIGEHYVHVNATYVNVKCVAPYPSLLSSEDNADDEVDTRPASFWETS
How it was run: (§1)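 After 48 h treatment, cells were scraped and lysed in 1% SDS, 50 mM Tris-HCl pH 8.0, 10 mM EDTA with protease and phosphatase inhibitors. Lysates sonicated, protein measured by BCA, equal amounts run on SDS-PAGE and blotted to nitrocellulose. Primary antibodies (EGFR, c-Met, S473-Akt, Akt, GAPDH) used at 1:1000 overnight at 4 °C, HRP secondaries at 1:5000, ECL detection.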

NCI-H1975 [2] = assay: Antitumor activity against human NCI-H1975 cells harbouring EGFR L858R/T790M double mutant xenografted in athymic Nude-Foxn1nu BALB/c mouse assessed as tumor growth inhibition at 50 mg/kg, po administered once daily via gavage for 20 days measured twice a week by caliper method relative to control; type: functional; conditions: 480 h, read-out: TGI
NCI-H1975 [3] = assay: Antitumor activity against human NCI-H1975 cells harbouring EGFR L858R/T790M double mutant xenografted in athymic Nude-Foxn1nu BALB/c mouse assessed as reduction in EGFR expression in tumor lysates administered once daily via oral gavage for 20 days measured on day 20 by Western blot analysis; type: functional; conditions: Neoplasm, Lysate
How it was run: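 H1975 xenografts in nude mice gavaged daily for 20 days with vehicle, 50 or 150 mg/kg. At study end mice were killed by CO2, and tumor lysates from four representative tumors per group were immunoblotted for EGFR and c-Met. Band intensities quantified by densitometry.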

[4] = molecular target: Hepatocyte growth factor receptor (Homo sapiens) (UniProt P08581); assay: Effect on c-Met degradation in human NCI-H1975 cells harboring EGFR L858R/T790M double assessed as reduction in c-Met expression at 0.2 to 0.6 uM incubated for 48 hrs by RT-PCR analysis; type: cell-based
How it was run: (§2)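 Total RNA extracted with TRIzol from H1975 and A549 cells treated at 0.2–0.6 µM. EGFR and c-Met mRNA assessed by RT-PCR.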

PC-9 [5] = assay: Antiproliferative activity against human PC9 cells harbouring EGFR delE746-A750 mutant assessed as reduction in cell viability incubated for 48 hrs by MTT assay; type: functional, cell-based; conditions: PC-9, 48 h
How it was run: (§3)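 Cells seeded at 5000 per well in 10% FBS and left overnight, then exposed to agent or DMSO in 5% FBS for 48 h. MTT added for 1 h, dye dissolved in DMSO, absorbance read at 570 nm. Viability given as percent of vehicle control. At least three independent experiments, means ± SD.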

[6] = tested on: Epidermal growth factor receptor (Homo sapiens), P00533 [UNDEFINED MUTATION]; assay: Induction of EGFR E746-A750 deletion mutant degradation in human PC9 cells assessed as reduction in EGFR expression at 0.2 to 0.6 uM incubated for 48 hrs by Western blot analysis; type: cell-based; how it was run: as §1
[7] = tested on: Epidermal growth factor receptor (Homo sapiens), P00533 [G719A,T790M]; assay: Induction of EGFR G719A/T790M mutant degradation in human CL97 cells assessed as reduction in EGFR expression at 0.2 to 0.6 uM incubated for 48 hrs by Western blot analysis; type: cell-based; how it was run: as §1
[8] = Antiproliferative activity against human CL68 cells harbouring EGFR delE746-A750/T790M mutant assessed as reduction in cell viability incubated for 48 hrs by MTT assay; type: functional, cell-based; how it was run: as §3
[9] = tested on: Epidermal growth factor receptor (Homo sapiens), P00533 [L858R,T790M]; assay: Induction of EGFR L858R/T790M double mutant degradation in human NCI-H1975 cells assessed as reduction in EGFR expression at 0.2 to 0.6 uM incubated for 48 hrs by Western blot analysis; type: cell-based; how it was run: as §1
Homo sapiens = species: Homo sapiens; assay: Cell cycle arrest in human CL68 cells harbouring EGFR delE746-A750/T790M mutant assessed as increase in cells accumulation at G2/M phase at 0.4 to 0.8 uM incubated for 48 hrs by propidium iodide based flow cytometry; type: functional
How it was run: (§4)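 Cells plated at 3 × 10^5 per 6-cm dish and left overnight, then treated for 24 h and 48 h. Pellets fixed in 70% ethanol and stained with 40 µg/ml propidium iodide plus 20 µg/ml RNase A, 30 min on ice in the dark. DNA content read on a FACSCalibur flow cytometer.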

CL97 [10] = assay: Cell cycle arrest in human CL97 cells harbouring EGFR G719A/T790M mutant assessed as increase in cells accumulation at G2/M phase at 0.4 to 0.8 uM incubated for 48 hrs by propidium iodide based flow cytometry; type: functional; how it was run: as §4
A549 [11] = assay: Cell cycle arrest in human A549 cells assessed as increase in accumulation of cells at G2/M phase at 0.2 to 0.6 uM incubated for 48 hrs by propidium iodide based flow cytometry; type: functional; how it was run: as §4
NCI-H1975 [12] = assay: Cell cycle arrest in human NCI-H1975 cells harbouring EGFR L858R/T790M double mutant assessed as increase in cells accumulation at G2/M phase at 0.2 to 0.6 uM incubated for 48 hrs by propidium iodide based flow cytometry; type: functional; how it was run: as §4
PC-9 [13] = assay: Antiproliferative activity against human PC9 cells harbouring EGFR delE746-A750 mutant assessed as reduction in cell viability incubated for 72 hrs by MTT assay; type: functional, cell-based; conditions: PC-9, 72 h
CL97 [14] = assay: Antiproliferative activity against human CL97 cells harbouring EGFR G719A/T790M mutant assessed as reduction in cell viability incubated for 48 hrs by MTT assay; type: functional, cell-based; conditions: CL97, 48 h; how it was run: as §3
A549 [15] = assay: Antiproliferative activity against wild type human A549 cells assessed as reduction in cell viability incubated for 48 hrs by MTT assay; type: functional, cell-based; conditions: A549, 48 h; how it was run: as §3
[16] = molecular target: Hepatocyte growth factor receptor (Homo sapiens) (UniProt P08581); assay: Induction of c-MET degradation in human CL97 cells harbouring EGFR G719A/T790M assessed as reduction in c-Met expression at 0.2 to 0.6 uM incubated for 48 hrs by Western blot analysis; type: cell-based; how it was run: as §1
[17] = molecular target: Epidermal growth factor receptor (Homo sapiens) (UniProt P00533); assay: Induction of EGFR degradation in human MDA-MB-231 cells assessed as reduction in EGFR expression incubated for 48 hrs by immunoblot analysis; type: cell-based; how it was run: as §1
[18] = molecular target: Epidermal growth factor receptor (Homo sapiens) (UniProt P00533); assay: Effect on EGFR degradation in wild type human A549 cells assessed as reduction in EGFR mRNA expression at 0.2 to 0.6 uM incubated for 48 hrs by RT-PCR analysis; type: cell-based; how it was run: as §2
NCI-H1975 [19] = assay: Antitumor activity against human NCI-H1975 cells harbouring EGFR L858R/T790M double mutant xenografted in orally dosed athymic Nude-Foxn1nu BALB/c mouse assessed as tumor growth inhibition administered once daily via gavage for 20 days measured twice a week by caliper method; type: functional, organism-based
How it was run: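 Female Balb/c nude mice, 5 weeks old, injected subcutaneously in the right flank with 10^6 H1975 cells in 0.1 ml. Randomized at about 50 mm3, n = 8 per group. Gavaged once daily for 20 days with vehicle (10% DMSO/0.1% Tween 80/0.5% methylcellulose in sterile water) or 50 or 150 mg/kg. Calipers, V = width² × length × 0.52; volume and body weight twice weekly; Student's t-test.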

NCI-H1975 [20] = assay: Antiproliferative activity against human NCI-H1975 cells harbouring EGFR L858R/T790M double mutant assessed as reduction in cell viability incubated for 72 hrs by MTT assay; type: functional, cell-based; conditions: NCI-H1975, 72 h

Activity [1]: Active | Activity [4]: inactive | IC50 (PC-9 [5]): 600 nM | Activity [6]: Active | Activity [7]: Active | Activity [9]: Active | IC50 (PC-9 [13]): 500 nM | IC50 (A549 [15]): 300 nM | Activity [16]: Active | Activity [17]: Active | Activity [18]: inactive | IC50 (NCI-H1975 [20]): 300 nM
Structure (SMILES): O=C(Nc1cccc(-c2nc(-c3ccc(NC(=O)c4cccnc4)cc3Cl)no2)c1)Nc1ccc(NC(=O)C2CC2)c(C(F)(F)F)c1
inhibition in vivo at 50 mg/kg (NCI-H1975 [2]): 29 to 37% | Activity (NCI-H1975 [3]): Dose-dependent effect | IC50 [8]: 500 nM | Activity (Homo sapiens): Active | Activity (CL97 [10]): Active | Activity (A549 [11]): Active | Activity (NCI-H1975 [12]): Active | IC50 (CL97 [14]): 600 nM | TGI (NCI-H1975 [19]): Dose-dependent effect
